What was measured:
[1] = Volume of distribution in normal weight human at 236 mg infused over 30 mins; type: ADME, organism-based; details: in vivo, iv
[2] = Protein binding in morbidly obese human serum at 461 mg infused over 30 mins; type: ADME, cell-free; details: iv, read-out: PB (converted)
In short: (§1)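 Serum (separator tubes) was drawn at 0.5, 2 and 8 h after a single 30-min IV infusion of 4 mg/kg (total body weight) in adult females. Samples were spun at 1,500 × g for 10 min and stored at −80°C. Binding was measured by equilibrium dialysis, solid-phase extraction and LC-MS, linear over 1–250 μg/ml.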

[3] = Renal clearance per kg of ideal body weight in normal weight human at 236 mg infused over 30 mins; type: ADME, organism-based, Kidney; details: in vivo, iv, read-out: CL_renal (converted)
In short: (§2)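 Adult females were given a single 30-min IV infusion (4 mg/kg total body weight). Bladder voided before dosing, then urine collected for 24 h. Urine and plasma assayed by HPLC-UV at 214 nm. Renal clearance = 24-h urinary amount / plasma AUC0-24. Normalized to total body weight, ideal body weight or bioimpedance fat-free weight.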

[4] = AUC (0 to infinity) in normal weight human at 236 mg infused over 30 mins; type: ADME, organism-based; parameters: dose 236 mg, time infinity; details: plasma, iv
In short: (§3)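 Single 30-min IV infusion at 4 mg/kg total body weight in adult females. Plasma sampled at 0.5, 1, 1.5, 2, 4, 8, 12 and 24 h and assayed by HPLC-UV at 214 nm. kel came from log-linear regression, giving t1/2 = ln2/kel. AUC0-∞ is the linear-trapezoidal AUC0-24 plus C24/kel.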

Homo sapiens [5] = organism: Homo sapiens; assay: Volume of distribution per kg of ideal body weight in normal weight human at 236 mg infused over 30 mins; type: ADME, organism-based; details: in vivo, iv, 0.5 h
[6] = Volume of distribution in morbidly obese human at 461 mg infused over 30 mins; type: ADME, organism-based; details: in vivo, iv
Homo sapiens [7] = organism: Homo sapiens; assay: Total clearance per kg of ideal body weight in normal weight human at 236 mg infused over 30 mins; type: ADME, organism-based; details: in vivo, iv, 0.5 h
In short: (§4)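 Adult females received 4 mg/kg daptomycin by total body weight, IV over 30 min. Plasma sampled to 24 h and assayed by HPLC-UV at 214 nm. Total clearance = dose/AUC0-∞ (trapezoidal AUC0-24 plus C24/kel). Normalized to total body weight, ideal body weight (45.5 + 2.3 × inches over 5 ft) or fat-free weight from bioelectric impedance.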

[8] = Protein binding in normal weight human serum at 236 mg infused over 30 mins; type: ADME, cell-free; details: iv, read-out: PB (converted); in short: as §1
Homo sapiens [9] = organism: Homo sapiens; assay: Volume of distribution per kg of ideal body weight in morbidly obese human at 461 mg infused over 30 mins; type: ADME, organism-based; details: in vivo, iv, 0.5 h
Homo sapiens [10] = organism: Homo sapiens; assay: Total clearance per kg of fat-free weight in morbidly obese human at 461 mg infused over 30 mins; type: ADME, organism-based; details: in vivo, iv, 0.5 h; in short: as §4
[11] = Renal clearance per kg of total body weight in normal weight human at 236 mg infused over 30 mins; type: ADME, organism-based, Kidney; details: in vivo, iv, read-out: CL_renal (converted); in short: as §2
[12] = Cmin in normal weight human at 236 mg infused over 30 mins after 24 hrs; type: ADME, organism-based; details: in vivo, iv, read-out: Cmin
Homo sapiens [13] = organism: Homo sapiens; assay: Total clearance per kg of fat-free weight in normal weight human at 236 mg infused over 30 mins; type: ADME, organism-based; details: in vivo, iv, 0.5 h; in short: as §4
Homo sapiens [14] = organism: Homo sapiens; assay: Total clearance per kg of total body weight in normal weight human at 236 mg infused over 30 mins; type: ADME, organism-based; details: in vivo, iv, 0.5 h; in short: as §4
[15] = Renal clearance per kg of fat-free weight in normal weight human at 236 mg infused over 30 mins; type: ADME, organism-based, Kidney; details: in vivo, iv, read-out: CL_renal (converted); in short: as §2
Homo sapiens [16] = organism: Homo sapiens; assay: Volume of distribution per kg of fat-free weight in morbidly obese human at 461 mg infused over 30 mins; type: ADME, organism-based; details: in vivo, iv, 0.5 h
[17] = Cmax in morbidly obese human at 461 mg infused over 30 mins; type: ADME, organism-based; parameters: dose 461 mg; details: in vivo, iv
Homo sapiens [18] = organism: Homo sapiens; assay: Volume of distribution per kg of total body weight in normal weight human at 236 mg infused over 30 mins; type: ADME, organism-based; details: in vivo, iv, 0.5 h
[19] = Renal clearance in normal weight human at 236 mg infused over 30 mins; type: ADME, organism-based, Kidney; details: in vivo, iv, read-out: CL_renal (converted); in short: as §2
Homo sapiens [20] = organism: Homo sapiens; assay: Total clearance per kg of total body weight in morbidly obese human at 461 mg infused over 30 mins; type: ADME, organism-based; details: in vivo, iv, 0.5 h; in short: as §4
Homo sapiens [21] = organism: Homo sapiens; assay: Volume of distribution per kg of total body weight in morbidly obese human at 461 mg infused over 30 mins; type: ADME, organism-based; details: in vivo, iv, 0.5 h
Homo sapiens [22] = organism: Homo sapiens; assay: Volume of distribution per kg of fat-free weight in normal weight human at 236 mg infused over 30 mins; type: ADME, organism-based; details: in vivo, iv, 0.5 h
[23] = Total clearance in morbidly obese human at 461 mg infused over 30 mins; type: ADME, organism-based; details: in vivo, iv; in short: as §4
[24] = Renal clearance in morbidly obese human at 461 mg infused over 30 mins; type: ADME, organism-based, Kidney; details: in vivo, iv, read-out: CL_renal (converted); in short: as §2
[25] = Cmax in human at 4 mg/kg of total body weight; type: ADME, organism-based; parameters: dose 4 mg/kg; details: in vivo
[26] = Renal clearance per kg of fat-free weight in morbidly obese human at 461 mg infused over 30 mins; type: ADME, organism-based, Kidney; details: in vivo, iv, read-out: CL_renal (converted); in short: as §2
[27] = AUC (0 to infinity) in morbidly obese human at 461 mg infused over 30 mins; type: ADME, organism-based; parameters: dose 461 mg, time infinity; details: plasma, iv; in short: as §3
[28] = Renal clearance per kg of ideal body weight in morbidly obese human at 461 mg infused over 30 mins; type: ADME, organism-based, Kidney; details: in vivo, iv, read-out: CL_renal (converted); in short: as §2
[29] = Cmin in morbidly obese human at 461 mg infused over 30 mins after 24 hrs; type: ADME, organism-based; details: in vivo, iv, read-out: Cmin
Homo sapiens [30] = organism: Homo sapiens; assay: Total clearance per kg of ideal body weight in morbidly obese human at 461 mg infused over 30 mins; type: ADME, organism-based; details: in vivo, iv, 0.5 h; in short: as §4
[31] = Renal clearance per kg of total body weight in morbidly obese human at 461 mg infused over 30 mins; type: ADME, organism-based, Kidney; details: in vivo, iv, read-out: CL_renal (converted); in short: as §2
[32] = Cmax in normal weight human at 236 mg infused over 30 mins; type: ADME, organism-based; parameters: dose 236 mg; details: in vivo, iv
[33] = Total clearance in normal weight human at 236 mg infused over 30 mins; type: ADME, organism-based; details: in vivo, iv; in short: as §4
[34] = Half life in morbidly obese human at 461 mg infused over 30 mins; type: ADME, organism-based; details: in vivo, iv; in short: as §3
[35] = Half life in normal weight human at 236 mg infused over 30 mins; type: ADME, organism-based; details: in vivo, iv; in short: as §3

Work on `CCCCCCCCCC(=O)N[C@@H](Cc1c[nH]c2ccccc12)C(=O)N[C@H](CC(N)=O)C(=O)N[C@@H](CC(=O)O)C(=O)N[C@@H]1C(=O)NCC(=O)N[C@@H](CCCN)C(=O)N[C@@H](CC(=O)O)C(=O)N[C@H](C)C(=O)N[C@@H](CC(=O)O)C(=O)NCC(=O)N[C@H](CO)C(=O)N[C@@H]([C@H](C)CC(=O)O)C(=O)N[C@@H](CC(=O)c2ccccc2N)C(=O)O[C@@H]1C` yielded a Vd [1] of 7.69 L, a fraction unbound at 0.5 h [2] of 0.112 and a CL renal at 0.5 h [3] of 0.165 mL/min. It also gave an AUC(0-inf) [4] of 346 µg·h/mL, a Vd (Homo sapiens [5]) of 0.14 L and a Vd [6] of 10 L. It also gave a CL (Homo sapiens [7]) of 0.013 L/h, a fraction unbound at 0.5 h [8] of 0.1 and a Vd (Homo sapiens [9]) of 0.19 L. For the same molecule, the CL (Homo sapiens [10]) was 0.015 L/h, the CL renal at 0.5 h [11] was 0.158 mL/min and the concentration at 24 h [12] was 3.39 µg/mL. For the same molecule, the CL (Homo sapiens [13]) was 0.016 L/h, the CL (Homo sapiens [14]) was 0.012 L/h and the CL renal at 0.5 h [15] was 0.217 mL/min. It also gave a Vd (Homo sapiens [16]) of 0.18 L, a Cmax [17] of 67.3 µg/mL and a Vd (Homo sapiens [18]) of 0.13 L. The CL renal at 0.5 h [19] was 9.83 mL/min, the CL (Homo sapiens [20]) was 0.0071 L/h and the Vd (Homo sapiens [21]) was 0.09 L. It also gave a Vd (Homo sapiens [22]) of 0.18 L, a clearance [23] of 13.7 mL/min and a CL renal at 0.5 h [24] of 8.33 mL/min. It also gave a Cmax [25] of 42.3 µg/mL, a CL renal at 0.5 h [26] of 0.153 mL/min and an AUC(0-inf) [27] of 581 µg·h/mL. The CL renal at 0.5 h [28] was 0.16 mL/min, the concentration at 24 h [29] was 6.55 µg/mL and the CL (Homo sapiens [30]) was 0.016 L/h. It also gave a CL renal at 0.5 h [31] of 0.0733 mL/min, a Cmax [32] of 42.3 µg/mL and a clearance [33] of 12.2 mL/min. It also gave a half-life [34] of 8.68 h and a half-life [35] of 7.72 h.

Source: ChEMBL document CHEMBL1155169, “Influence of morbid obesity on the single-dose pharmacokinetics of daptomycin” (Antimicrob Agents Chemother, 2007)
